Tests used:
Format in all cases: functional
[1] = tested on: Heligmosomoides polygyrus; test: Anthelmintic activity ( in Vivo ) in mouse, as percentage reduction of Nematospiroides dubius at 500 PPM
How it was run: (§1)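 Mice infected by oral gavage with 35-40 N. dubius L3 larvae plus 5000 H. nana eggs each. From 24 h post-infection, groups of four fed compound ad lib in powdered lab chow (31-1000 ppm) for 18 days. Killed on day 19; N. dubius counted in duodenum under dissecting microscope. Percent reduction computed from mean worm counts, treated vs untreated control.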

[2] = tested on: Heligmosomoides polygyrus; test: Anthelmintic activity ( in Vivo ) in mouse, as percentage reduction of Nematospiroides dubius at 125 PPM; how it was run: as §1
[3] = tested on: Heligmosomoides polygyrus; test: Anthelmintic activity ( in Vivo ) in mouse, as percentage reduction of Nematospiroides dubius at 31 PPM; how it was run: as §1
[4] = tested on: Heligmosomoides polygyrus; test: Anthelmintic activity ( in Vivo ) in mouse, as percentage reduction of Nematospiroides dubius at 62 PPM; how it was run: as §1
Ovis aries [5] = test: Anthelmintic activity (in Vivo)in sheep as percentage reduction versus control (by administration of benzimidazole-susceptible L3 larvae of Haemonchus contortus intraruminally)at 10.9 mg/kg po
How it was run: (§2)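 Sheep on lucerne/oaten chaff were infected intraruminally on day 0 with benzimidazole-susceptible L3 larvae (H. contortus 6000, O. circumcincta 8000, T. colubriformis 8000). They were allocated on day-27 faecal egg counts and weight (n = 4-7). A single intraruminal dose in 0.5% Na CMC/0.9% saline was given on day 28, with an untreated control per assay. On day 35, adult worms in abomasum and small intestine were counted as % reduction vs control.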

Ovis aries [6] = test: Anthelmintic activity (in Vivo)in sheep as percentage reduction versus control (by administration of benzimidazole-susceptible L3 larvae of Haemonchus contortus intraruminally)at 16.4 mg/kg po; how it was run: as §2
Ovis aries [7] = test: Anthelmintic activity (in Vivo)in sheep as percentage reduction versus control (by administration of benzimidazole-susceptible L3 larvae of Ostertagia circumcincta intraruminally)at 10.9 mg/kg po; how it was run: as §2
Ovis aries [8] = test: Anthelmintic activity (in Vivo)in sheep as percentage reduction versus control (by administration of benzimidazole-susceptible L3 larvae of Ostertagia circumcincta intraruminally)at 16.4 mg/kg po; how it was run: as §2
Ovis aries [9] = test: Anthelmintic activity (in Vivo)in sheep as percentage reduction versus control (by administration of benzimidazole-susceptible L3 larvae of Trichostrongylus colubriformis intraruminally) at 16.4 mg/kg po; how it was run: as §2
Ovis aries [10] = test: Anthelmintic activity (in Vivo)in sheep as percentage reduction versus control (by administration of benzimidazole-susceptible L3 larvae of Trichostrongylus colubriformis intraruminally) at 10.9 mg/kg po; how it was run: as §2
[11] = tested on: Heligmosomoides polygyrus; test: Anthelmintic activity ( in Vivo ) in mouse, as percentage reduction of Nematospiroides dubius at 250 PPM; how it was run: as §1
[12] = tested on: Heligmosomoides polygyrus; test: Anthelmintic activity ( in Vivo ) in mouse, as percentage reduction of Nematospiroides dubius at 1000 PPM; how it was run: as §1
Ovis aries [13] = test: Anthelmintic activity (in Vivo)in sheep as percentage reduction versus control (by administration of benzimidazole-susceptible L3 larvae of H contortus intraruminally)at 10 mg/kg po; how it was run: as §2
Ovis aries [14] = test: Anthelmintic activity (in Vivo)in sheep as percentage reduction versus control (by administration of benzimidazole-susceptible L3 larvae of H contortus intraruminally)at 5 mg/kg po; how it was run: as §2
Ovis aries [15] = test: Anthelmintic activity (in Vivo)in sheep as percentage reduction versus control (by administration of benzimidazole-susceptible L3 larvae of O circumcincta intraruminally)at 10 mg/kg po; how it was run: as §2
Ovis aries [16] = test: Anthelmintic activity (in Vivo)in sheep as percentage reduction versus control (by administration of benzimidazole-susceptible L3 larvae of O circumcincta intraruminally)at 5 mg/kg po; how it was run: as §2
Ovis aries [17] = test: Anthelmintic activity (in Vivo)in sheep as percentage reduction versus control (by administration of benzimidazole-susceptible L3 larvae of T colubriformis intraruminally) at 10 mg/kg po; how it was run: as §2
Ovis aries [18] = test: Anthelmintic activity (in Vivo)in sheep as percentage reduction versus control (by administration of benzimidazole-susceptible L3 larvae of T colubriformis intraruminally) at 5 mg/kg po; how it was run: as §2
Ovis aries [19] = test: Anthelmintic activity (in Vivo)in sheep as percentage reduction versus control (by administration of benzimidazole-susceptible L3 larvae of Haemonchus contortus intraruminally)at 15 mg/kg po; how it was run: as §2
Ovis aries [20] = test: Anthelmintic activity (in Vivo)in sheep as percentage reduction versus control (by administration of benzimidazole-susceptible L3 larvae of Haemonchus contortus intraruminally)at 30 mg/kg po; how it was run: as §2
Ovis aries [21] = test: Anthelmintic activity (in Vivo)in sheep as percentage reduction versus control (by administration of […] L3 larvae of Haemonchus contortus intraruminally)at 30 mg/kg po (Benzimidazole resistant strain)
How it was run: (§3)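 Sheep fed lucerne/oaten chaff were infected intraruminally with L3 larvae of a drug-resistant strain (benzimidazole-resistant; for O. circumcincta, benzimidazole-, levamisole- and morantel-resistant). They were grouped by faecal egg counts (n = 4-7) and dosed once intraruminally on day 28 in 0.5% Na CMC/saline. Adult worms were counted on day 35 as % reduction vs untreated control.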

Ovis aries [22] = test: Anthelmintic activity (in Vivo)in sheep as percentage reduction versus control (by administration of benzimidazole-susceptible L3 larvae of Ostertagia circumcincta intraruminally)at 15 mg/kg po; how it was run: as §2
Ovis aries [23] = test: Anthelmintic activity (in Vivo)in sheep as percentage reduction versus control (by administration of benzimidazole-susceptible L3 larvae of Ostertagia circumcincta intraruminally)at 30 mg/kg po; how it was run: as §2
Ovis aries [24] = test: Anthelmintic activity (in Vivo) in sheep as percentage reduction versus control (by administration of […] L3 larvae of Ostertagia circumcincta intraruminally)at 30 mg/kg po (Benzimidazole, levamisole and morantel resistant strain); how it was run: as §3
Ovis aries [25] = test: Anthelmintic activity (in Vivo)in sheep as percentage reduction versus control (by administration of benzimidazole-susceptible L3 larvae of Trichostrongylus colubriformis intraruminally) at 30 mg/kg po; how it was run: as §2
Ovis aries [26] = test: Anthelmintic activity (in Vivo)in sheep as percentage reduction versus control (by administration of benzimidazole-susceptible L3 larvae of Trichostrongylus colubriformis intraruminally) at 15 mg/kg po; how it was run: as §2
Ovis aries [27] = test: Anthelmintic activity (in Vivo)in sheep as percentage reduction versus control (by administration of […] L3 larvae of Trichostrongylus colubriformis intraruminally) at 30 mg/kg po (Benzimidazole resistant strain); how it was run: as §3
Ovis aries [28] = test: Anthelmintic activity (in Vivo)in sheep as percentage reduction versus control (by administration of benzimidazole-susceptible L3 larvae of Haemonchus contortus intraruminally)at 10 mg/kg po; how it was run: as §2
Ovis aries [29] = test: Anthelmintic activity (in Vivo)in sheep as percentage reduction versus control (by administration of benzimidazole-susceptible L3 larvae of Haemonchus contortus intraruminally)at 5 mg/kg po; how it was run: as §2
Ovis aries [30] = test: Anthelmintic activity (in Vivo)in sheep as percentage reduction versus control (by administration of benzimidazole-susceptible L3 larvae of Ostertagia circumcincta intraruminally)at 5 mg/kg po; how it was run: as §2
Ovis aries [31] = test: Anthelmintic activity (in Vivo)in sheep as percentage reduction versus control (by administration of benzimidazole-susceptible L3 larvae of Trichostrongylus colubriformis intraruminally) at 10 mg/kg po; how it was run: as §2
Ovis aries [32] = test: Anthelmintic activity (in Vivo)in sheep as percentage reduction versus control (by administration of benzimidazole-susceptible L3 larvae of Ostertagia circumcincta intraruminally)at 10 mg/kg po; how it was run: as §2
Ovis aries [33] = test: Anthelmintic activity (in Vivo)in sheep as percentage reduction versus control (by administration of benzimidazole-susceptible L3 larvae of Trichostrongylus colubriformis intraruminally) at 5 mg/kg po; how it was run: as §2

Compound `O=C(NC(=O)c1cc(F)cc(F)c1)Nc1cccc(C2CN3CCSC3=N2)c1` (centres undefined) has a Reduction [1] of 0%.

Work on `O=C(NC(=O)c1ccccc1F)Nc1cccc(C2CN3CCSC3=N2)c1` (centres undefined) yielded a Reduction [2] of 95%, a Reduction [3] of 0% and a Reduction [4] of 40%.

`Cl.O=C(NC(=O)c1c(F)cccc1F)Nc1cccc(C2CN3CCSC3=N2)c1` (centres undefined) was tested, and the Reduction (Ovis aries [5]) was 64%, the Reduction (Ovis aries [6]) was 78% and the Reduction (Ovis aries [7]) was 52%. It also gave a Reduction (Ovis aries [8]) of 82%, a Reduction (Ovis aries [9]) of 99% and a Reduction (Ovis aries [10]) of 93%.

`CC(C)(C)c1ccc(C(=O)NC(=O)Nc2cccc(C3CN4CCSC4=N3)c2)cc1` (centres undefined) was tested, and the Reduction [11] was 0%.

With `O=C(NC(=O)c1ccc(C(=O)c2ccccc2)cc1)Nc1cccc(C2CN3CCSC3=N2)c1` (centres undefined) the Reduction [12] was 100% and the Reduction [11] was 0%.

In the case of `O=C(NC(=O)c1cccc([N+](=O)[O-])c1)Nc1cccc(C2CN3CCSC3=N2)c1` (centres undefined), the Reduction [11] was 0%.

With `O=C(NC(=O)c1ccc(C(F)(F)F)cc1)Nc1cccc([C@H]2CN3CCSC3=N2)c1` the Reduction [2] was 0%, the Reduction [11] was 43% and the Reduction (Ovis aries [13]) was 59%. For the same compound, the Reduction (Ovis aries [14]) was 27%, the Reduction (Ovis aries [15]) was 29% and the Reduction (Ovis aries [16]) was 33%. For the same compound, the Reduction (Ovis aries [17]) was 40% and the Reduction (Ovis aries [18]) was 15%.

Compound `O=C(NC(=O)c1ccc(C(F)(F)F)cc1)Nc1cccc(C2CN3CCSC3=N2)c1` (centres undefined) has a Reduction [2] of 96%, a Reduction [11] of 100% and a Reduction [3] of 0%. It also gave a Reduction [1] of 100% and a Reduction [4] of 43%.

For `O=C(NC(=O)c1c(Cl)cccc1Cl)Nc1cccc(C2CN3CCSC3=N2)c1` (centres undefined), the Reduction [12] was 56% and the Reduction [1] was 0%.

For `O=C(NC(=O)c1ccc(F)cc1)Nc1cccc(C2CN3CCSC3=N2)c1` (centres undefined), the Reduction [11] was 0% and the Reduction [1] was 43%.

Compound `O=C(NC(=O)c1ccccc1Cl)Nc1cccc(C2CN3CCSC3=N2)c1` (centres undefined) has a Reduction [2] of 56%, a Reduction [11] of 100% and a Reduction [4] of 0%.

Work on `COC(=O)Nc1nc2cc([S+]([O-])c3ccccc3)ccc2[nH]1` (centres undefined) [OXFENDAZOLE] yielded a Reduction [2] of 100%, a Reduction [3] of 100% and a Reduction [4] of 100%.

In the case of `O=C(NC(=O)c1ccc(I)cc1)Nc1cccc(C2CN3CCSC3=N2)c1` (centres undefined), the Reduction [11] was 0%.

In the case of `COc1ccccc1C(=O)NC(=O)Nc1cccc(C2CN3CCSC3=N2)c1` (centres undefined), the Reduction [11] was 0%.

Compound `c1ccc(C2CN3CCSC3=N2)cc1` (centres undefined) [TETRAMISOLE] has a Reduction [2] of 100%, a Reduction [1] of 100% and a Reduction [4] of 0%.

Work on `O=C(NC(=O)c1ccc(OC(F)(F)F)cc1)Nc1cccc(C2CN3CCSC3=N2)c1` (centres undefined) yielded a Reduction [11] of 0%.

`O=C(NC(=O)c1ccccc1)Nc1cccc(C2CN3CCSC3=N2)c1` (centres undefined) showed a Reduction [12] of 59% and a Reduction [1] of 0%.

In the case of `N#Cc1ccc(C(=O)NC(=O)Nc2cccc(C3CN4CCSC4=N3)c2)cc1` (centres undefined), the Reduction [11] was 0%.

Work on `O=C(NC(=O)c1ccc(Cl)cc1)Nc1cccc(C2CN3CCSC3=N2)c1` (centres undefined) yielded a Reduction [1] of 0%.

With `O=C(NC(=O)c1ccccc1[N+](=O)[O-])Nc1cccc(C2CN3CCSC3=N2)c1` (centres undefined) the Reduction [1] was 0%.

With `O=C(NC(=O)c1ccc([N+](=O)[O-])cc1)Nc1cccc(C2CN3CCSC3=N2)c1` (centres undefined) the Reduction [12] was 0%.

With `O=C(NC(=O)c1c(F)cccc1F)Nc1cccc(C2CN3CCSC3=N2)c1` (centres undefined) the Reduction [2] was 76%, the Reduction [11] was 100% and the Reduction [1] was 100%. The Reduction [4] was 0%, the Reduction (Ovis aries [19]) was 92% and the Reduction (Ovis aries [20]) was 98%. It also gave a Reduction (Ovis aries [21]) of 100%, a Reduction (Ovis aries [22]) of 75% and a Reduction (Ovis aries [23]) of 93%. The Reduction (Ovis aries [24]) was 55%, the Reduction (Ovis aries [25]) was 99% and the Reduction (Ovis aries [26]) was 100%. It also gave a Reduction (Ovis aries [27]) of 92%.

`c1ccc([C@H]2CN3CCSC3=N2)cc1` [LEVAMISOLE] was tested, and the Reduction [3] was 60%, the Reduction [1] was 100% and the Reduction [4] was 100%.

For `COc1ccc(C(=O)NC(=O)Nc2cccc(C3CN4CCSC4=N3)c2)cc1` (centres undefined), the Reduction [12] was 0%.

With `O=C(NC(=O)c1c(F)cccc1F)Nc1cccc([C@H]2CN3CCSC3=N2)c1` the Reduction [2] was 26%, the Reduction [11] was 100% and the Reduction [1] was 100%. For the same compound, the Reduction [4] was 0%, the Reduction (Ovis aries [28]) was 90% and the Reduction (Ovis aries [19]) was 86%. For the same compound, the Reduction (Ovis aries [29]) was 74%, the Reduction (Ovis aries [22]) was 74% and the Reduction (Ovis aries [30]) was 56%. The Reduction (Ovis aries [31]) was 96%, the Reduction (Ovis aries [26]) was 98% and the Reduction (Ovis aries [32]) was 64%. It also gave a Reduction (Ovis aries [33]) of 75%.

Source: ChEMBL document CHEMBL1125904, “Synthesis and anthelmintic activity of 3'-benzoylurea derivatives of 6-phenyl-2,3,5,6-tetrahydroimidazo[2,1-b]thiazole” (1991)
